# hERG protect – hERG rescue from dofetilide block, primary screen, cell-based, CHO-hERG, FluxOR thallium flux, dofetilide IC70. Voltage-gated inwardly rectifying potassium channel KCNH2 (Homo sapiens), Q12809. dofetilide IC70 present. activation (rescue from dofetilide block), less the hit threshold, % at 10 µM. actives 0.51% (n = 310,000);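 active = activation above the mean of controls blocked by dofetilide plus 5 SD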;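 note: thallium influx through hERG after potassium depolarization seen as dye fluorescence rise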
# KCNK9 inh – KCNK9 potassium channel inhibitors, primary screen, HEK293 cells, thallium flux; FluxOR thallium flux fluorescence; hits give low values; B-score at 10 µM; actives 1.2% (n = 310,000);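 active = ratio B-score over 3 SD below the library mean, with starting fluorescence within 5 SD of its mean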;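 note: negative B-score means less thallium flux so channel inhibition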
# Target sequence (Q9NPC2 whole entry, looked up): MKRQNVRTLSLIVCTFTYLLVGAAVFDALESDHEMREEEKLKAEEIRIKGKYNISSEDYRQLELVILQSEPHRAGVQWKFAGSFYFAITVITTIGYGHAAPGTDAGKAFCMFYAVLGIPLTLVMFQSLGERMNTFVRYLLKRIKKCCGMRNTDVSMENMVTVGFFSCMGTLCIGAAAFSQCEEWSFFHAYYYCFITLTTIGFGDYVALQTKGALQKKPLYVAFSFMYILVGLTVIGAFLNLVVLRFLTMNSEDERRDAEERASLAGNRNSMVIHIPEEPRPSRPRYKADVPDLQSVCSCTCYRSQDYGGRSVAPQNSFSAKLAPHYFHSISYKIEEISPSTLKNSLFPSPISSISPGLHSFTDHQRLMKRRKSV
# KCNQ1 block – inhibitors of human KCNQ1 channel, primary screen, cell-based, thallium flux, high-throughput | Potassium voltage-gated channel subfamily KQT member 1 (Homo sapiens), P51787 | CHO-K1 KCNQ1, FluxOR thallium flux fluorescence; hits give high values | B-score at 10 µM | actives 1.3% (n = 310,000);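 active = compounds whose thallium flux B-score, printed positive for inhibition, exceeds three library SD while starting fluorescence stays within three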;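 note: channel opened by potassium depolarization with thallium stimulus after 20 min compound exposure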
# KCNQ1 act – potentiators or activators of KCNQ1 channel, primary screen, cell-based, thallium flux, high-throughput; Potassium voltage-gated channel subfamily KQT member 1 (Homo sapiens), P51787; CHO-K1 KCNQ1, thallium flux FluxOR fluorescence; hits give high values; B-score at 10 µM; actives 0.35% (n = 310,000); AID 2648, 2010;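 active = fluorescence ratio B-score, a plate-corrected score, at least three library SD, with initial intensity B-score within 5 SD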
#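 System: Stable KCNQ1 CHO-K1 line | Incubation: 90 min dye loading and 20 min compound exposure, both at room temperature | Measure: Ratio B score | Medium: Assay buffer for compound exposure, DMSO matched across wells | Compound dosing: Single-concentration screen | Probe or stimulus: K+/Tl+ depolarizing stimulus | Measured by: Kinetic FluxOR fluorescence, 10 s baseline plus 110 s post-stimulus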
# KCNK3 block – human KCNK3 channel inhibitors, primary screen, CHO cells, FluxOR thallium flux, B-score. Potassium channel subfamily K member 3 (Homo sapiens), O14649. FluxOR fluorescence; hits give low values. B-score at 10 µM. actives 0.84% (n = 340,000). AID 602410, 2012;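 active = B-score under library mean minus 4 SD, starting fluorescence ratio at most library mean plus 5 SD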;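 note: more negative B-score means stronger inhibition of thallium flux through KCNK3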
# Kir21 block – inhibitors of mouse Kir2.1 inward-rectifier potassium channel; Inward rectifier potassium channel 2 (Mus musculus), P35561; HEK293-Kir2.1, FluxOR thallium flux fluorescence; hits give low values; B-score at 10 µM; actives 0.85% (n = 310,000); AID 1672, 2009;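 active = fluorescence ratio B-score at or below minus 3 SD of library scores, with starting-brightness B-score within 2 SD, cut at about -4.2 in these data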;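 note: channel flux triggered by added potassium and thallium sulfate stimulus; B-score of peak minus minimum fluorescence over baseline after thallium stimulus; more negative B-score means stronger Kir2.1 block with less thallium influx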
# KCNK9 block conf – KCNK9 potassium channel inhibitors, confirmation, HEK293 cells, thallium flux, duplicate; FluxOR thallium flux fluorescence; actives 43% (n = 4,900); inhibition, % at 10 µM; shares compounds with KCNK9 inh;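 active = thallium signal inhibited by more than 5 SD of the compound-free buffer control wells, on both duplicate plates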;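 note: 0% = assay buffer control wells without compound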
# Kir2-1 spec – mouse Kir2.1 channel inhibition, confirmation, selectivity assay for KCNK9 modulator project, cell-based, HEK293, thallium flux; shares compounds with KCNK9 inh; Kir2.1 cells, FluxOR thallium flux fluorescence; inhibition, % at 10 µM; actives 4% (n = 4,900);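 active = thallium signal drop more than 5 SD beyond the mean of the no-compound control wells, seen in both duplicate plates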;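 note: signal is fluorescence rise after thallium addition divided by baseline fluorescence; plate controls were assay buffer only for no effect and full block by chlorpromazine control for full effect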
# HEK293 Tl ctr – thallium flux in non-induced HEK293 cells, confirmation, counter-screen for KCNK9 inhibitor project, cell-based, second counter screen, non-induced KCNK9-HEK293; shares compounds with KCNK9 inh; FluxOR thallium flux; inhibition, % at 10 µM; actives 40% (n = 4,900);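 active = thallium signal drop beyond 5 SD of the untreated control mean, on both duplicate plates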;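 note: plate controls were buffer only IC0 wells for no effect and SID17386958 at its maximal inhibitory level for full effect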
# * hit, by the source's call; i = inactive; . = not tested or not shown. The list is not random: actives were taken first. Their share in the collection is about 3.8%.
SMILES,hERG protect,KCNK9 inh,KCNQ1 block,KCNQ1 act,KCNK3 block,Kir21 block,KCNK9 block conf,Kir2-1 spec,HEK293 Tl ctr
Cc1ccc(NC(=O)CNCc2ccccc2Cl)cc1S(=O)(=O)N(C)C,-7.2,i,i,i,i,-2.26,.,.,.
CCOc1ccc2oc(C(=O)N3CC(C)OC(C)C3)c(C)c2c1 (centres undefined),-16.7,i,i,i,i,1.39,.,.,.
O=C(NNC(=S)Nc1ccc(Br)cc1)c1ccccc1Br,-15.8,i,i,i,i,0.73,i,i,i
CCOC(=O)c1ccc(NC(=S)N2CCSC2c2ccc(Br)cc2)cc1 (centres undefined),-8.7,i,i,i,i,0.97,.,.,.
Cc1ccc(S(=O)(=O)N(C)c2ccc(C(=O)N3CCc4ccccc4C3)cc2)cc1,-8.6,i,i,i,i,-0.6,i,i,i
O=C(Cn1cc(C(F)(F)F)cc(Cl)c1=O)Nc1cc(Cl)cc(Cl)c1,-2.1,i,i,i,i,1.62,.,.,.
COc1ccc(Br)cc1CN(C)CC(=O)Nc1ccccc1Cl,-14.4,-8.71*,i,i,i,-5.42*,33.5%*,36.5%*,36.5%*
COc1ccc(NC(=O)c2ccco2)cc1NC(=O)c1ccccc1,-12.1,i,i,i,i,1.51,.,.,.
Fc1ccc(Cn2c(SCc3ccc(F)c(F)c3)nnc2C(F)(F)F)cc1,-18.4,-8.95*,i,i,i,-0.31,29.0%*,i,38.5%*
Cc1c(Cl)cccc1NC(=O)c1ccc(OCC(=O)NCc2ccccc2)cc1,-7.7,i,i,i,i,0.07,.,.,.
CCOC(=O)/C(=N/Nc1ccccc1)N1CCCc2ccccc21,-12.1,i,i,i,i,0.13,.,.,.
Cc1nc(-c2coc3c(CN(C)C)c(O)ccc3c2=O)cs1,-10.0,-8.17*,i,i,i,0.58,i,i,i
Cc1ccccc1Nc1nnc(SCc2cc([N+](=O)[O-])cc3c2OCOC3)s1,-8.0,-8.91*,i,i,i,-2.29,i,i,i
Cc1cccc(N2CCN(C(=O)COc3cccc4c3OC(C)(C)C4)CC2)c1C,-8.7,-8.7*,i,i,i,0,25.0%*,i,i
COc1ccc(CNC(=O)CN(Cc2ccccc2)S(=O)(=O)c2ccc(Cl)cc2)cc1,-15.2,i,i,i,i,-0.85,.,.,.
CC(C)Cn1cnc2c1c(=O)n(CC(=O)NC(=O)NC(C)(C)C)c(=O)n2Cc1ccccc1,-10.5,i,i,i,i,1.1,.,.,.
Cc1ccc(NC2(c3nnnn3-c3c(C)cccc3C)CCCCC2)cc1,-5.9,-8.94*,i,i,i,0.74,47.5%*,i,43.5%*
N#CC1=C(N)OC2=C(C(=O)CCC2)C1c1cc2c(cc1Br)OCO2 (centres undefined),-8.2,i,i,i,i,-0.52,.,.,.
CN(CCCC1CCCC1)C(=O)c1cc(COc2c(F)cccc2F)on1,-7.8,i,i,i,i,-0.73,i,i,22.5%*
CC(=O)c1cccc(NC(=S)Nc2ccn(Cc3cccc4ccccc34)n2)c1,-3.7,i,i,i,i,0.25,i,i,i
O=C(/C=C/NNC(=O)c1cccc(Br)c1)c1cccc(Br)c1,-15.3,-9.02*,i,i,-8.97*,1.45,38.0%*,i,34.5%*
COc1ccc(CN=Cc2c(C(F)(F)F)[nH][nH]c2=O)cc1,-9.7,-11.4*,i,i,i,0,27.0%*,i,i
Cc1ccc(SCc2c(-c3ccccc3)nn(C)c2Cl)cc1,-4.6,-8.51*,6*,i,i,-1.39,42.5%*,33.5%*,47.0%*
CSc1nc2ccccc2cc1/C=C(\C#N)c1ccccc1,-5.5,-12.6*,i,i,i,0.69,53.5%*,i,41.5%*
CC(C)(C)c1ccc(OCCCCCCN2CCNCC2)cc1,-16.5,i,i,i,i,-0.23,.,.,.
SMILES,hERG protect,KCNK9 inh,KCNQ1 block,KCNQ1 act,KCNK3 block,Kir21 block,KCNK9 block conf,Kir2-1 spec,HEK293 Tl ctr
Cc1ccc(C)c(N2CCN(C(=O)CCS(=O)(=O)c3ccc4c(c3)oc(=O)n4C)CC2)c1,-8.7,i,i,i,i,0.85,i,i,i
Cc1cccc(-c2cc3nc4c(c(N5CCOCC5)n3n2)CCCC4)c1,-7.0,i,i,i,i,-1.22,.,.,.
Cc1nc2c(ccc3nc(NC(=O)Cc4cccc5ccccc45)sc32)s1,-8.3,i,i,i,i,0.01,.,.,.
CCN1/C(=C/C=C/C=C/C=C/c2sc3ccccc3[n+]2CC)Sc2ccccc21,-33.5,i,i,i,i,0.83,.,.,.
O=C(COCc1cc(-c2ccc3c(c2)OCO3)on1)N1CCN(c2cccc(C(F)(F)F)c2)CC1,-7.0,i,i,i,i,-0.06,.,.,.
CCCCCc1ccc(OCCOCCn2c[n+](C)c3ccccc32)c(CCCCC)c1,-28.5,-8.36*,7*,i,i,-14.8,53.0%*,61.0%*,i
COc1ccc(-c2nc(-c3ccccc3)c(-c3cc([N+](=O)[O-])ccc3C)[nH]2)cc1OC,-7.3,-12.2*,14*,i,i,0.22,54.5%*,i,33.0%*
COc1cc([C@@H]2c3cc4c(cc3[C@@H](NC3CCN(Cc5ccccc5)CC3)[C@H]3COC(=O)[C@H]23)OCO4)cc(OC)c1O,-8.1,i,i,i,.,0.17,.,.,.

# Screening results from PubChem BioAssay.
